From PubChem BioAssay
PRMT1 inh = inhibitors of human PRMT1; inhibition, % at 2.79 µM; hit rate 1.3% among 370,000; Q99873; recombinant PRMT1, activity-based probe fluorescence polarization;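 active means inhibition above about 21% made by adding two undisclosed values, limit read from the data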
HTRA1 inh = inhibitors of human serine peptidase HTRA1. recombinant HTRA1, FP-rhodamine activity-based probe, fluorescence polarization. inhibition, % at 5.96 µM. hit rate 0.5% among 340,000. AID 504803; in the data active means inhibition above about 36%;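 further: 0% = enzyme with DMSO and 100% = wells lacking enzyme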
Target sequence (Q92743 whole entry, looked up): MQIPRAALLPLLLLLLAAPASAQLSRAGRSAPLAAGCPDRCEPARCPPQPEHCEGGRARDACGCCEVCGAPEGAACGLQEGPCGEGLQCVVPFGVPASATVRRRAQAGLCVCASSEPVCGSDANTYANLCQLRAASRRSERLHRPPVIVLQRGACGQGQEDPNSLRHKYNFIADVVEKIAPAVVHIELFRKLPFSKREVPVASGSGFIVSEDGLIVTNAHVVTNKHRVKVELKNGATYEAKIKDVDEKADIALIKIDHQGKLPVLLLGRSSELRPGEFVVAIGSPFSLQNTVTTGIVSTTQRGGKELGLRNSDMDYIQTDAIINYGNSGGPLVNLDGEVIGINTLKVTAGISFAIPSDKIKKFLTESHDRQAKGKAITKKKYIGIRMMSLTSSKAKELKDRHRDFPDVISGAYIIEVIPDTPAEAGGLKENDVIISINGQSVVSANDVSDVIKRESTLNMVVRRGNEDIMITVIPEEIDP
SIAE primary = blocks human sialic acid acetylesterase. Q9HAT2. SIAE FP-Rh probe binding, fluorescence polarization. inhibition, % at 9.66 µM. hit rate 0.69% among 370,000. AID 1053197;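 active means inhibition above a cutoff: mean of compounds within the control limits plus 3 SD of those, cut at about 17% in these data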;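 further: 0% = plate median of compound wells and 100% = probe without SIAE protein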
TCR CD3 inh = blocks the human TCR-CD3 interaction | hit rate 0.37% among 360,000 | inhibition, % at 9.4 µM | TAMRA-labeled TCR probe fluorescence, biochemical; in the data active means inhibition above about 19%;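 further: recombinant mutant TCR 2C K166C tagged with TAMRA read by polarization; 0% = receptor in buffer alone and 100% = receptor with positive control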
ABHD4 inh = ABHD4 (mouse) inhibition, primary FP screen. Q8VD66. purified mABHD4, FP-Rh probe fluorescence polarization. inhibition, % at 8.92 µM. hit rate 0.54% among 370,000;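 active means inhibition exceeding the mean over every tested compound plus 3 SD, cut at about 30% in these data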;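 further: 0% = plate median of compound wells and 100% = S159A mutant with DMSO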
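Material: mouse ABHD4 enzyme, wild type; Benchmarks: S159A mutant high control, sample median low control; Buffer or medium: HEPES pH 7.0, NaCl, Pluronic buffer; Signal: fluorescence polarization; Read-out: percent inhibition of probe binding, normalized to plate controls; Timing: pre-incubation 45 min, probe exposure 60 min, at 25 °C; Dosing: 8.92 µM, single dose.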
PRMT1 confirm = confirmation of human PRMT1 inhibitors | shares compounds with PRMT1 inh | recombinant His-PRMT1, activity-based probe fluorescence polarization | inhibition, % at 2.79 µM | hit rate 42% among 3,300;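 active means mean inhibition across replicates above the hit cutoff derived for the earlier primary screen, cut at about 22% in these data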
Starred values were filed as active, the others as inactive. Rows were chosen to be rich in hits. Some 2.5% of all compounds tested hit in one or more screens of this group.

`CC(C)(C)NC(=O)Cn1nnc(-c2ccc(Cl)cc2)n1` gave PRMT1 inh -3.1, HTRA1 inh -0.6, SIAE primary -1.2, TCR CD3 inh -4.2 and ABHD4 inh -10.4.
For Nc1cccn2c(-c3ccc(Cl)c(Cl)c3)cnc12 the results were PRMT1 inh 31.5*, HTRA1 inh -1.1, SIAE primary 0.8, TCR CD3 inh -4.8, ABHD4 inh 7.6 and PRMT1 confirm -2.6.
`NC(=O)c1sc2nc(-c3cccnc3)ccc2c1N` gave PRMT1 inh 7.7, SIAE primary 5.7, TCR CD3 inh 5.0 and ABHD4 inh 2.3.
`COc1ccc(N2CCN(C3CCCN(C(=O)CCN4CCCCO4)C3)CC2)cc1` (stereo not given) gave PRMT1 inh -5.0, HTRA1 inh -3.4, SIAE primary -0.5, TCR CD3 inh 4.0 and ABHD4 inh -4.4.
O=S(=O)(c1ccccc1Cl)N1CCC(O)(c2ccc3c(c2)OCO3)CC1 was read as HTRA1 inh -4.1.
`Cc1nc2cc3ccccc3cc2s1` gave PRMT1 inh 1.6, HTRA1 inh 0.1, SIAE primary -3.1, TCR CD3 inh -3.6 and ABHD4 inh 2.0.
Screening CCn1c(C(=O)N2CCc3ccccc3C2)cc2sccc21 returned PRMT1 inh 25.4*, HTRA1 inh -5.6, SIAE primary 10.8, TCR CD3 inh -7.2, ABHD4 inh -4.0 and PRMT1 confirm 13.5.
Screening O=C(CC(Nc1cccc(Cl)c1Cl)C(=O)O)c1ccccc1 (stereo not given) returned PRMT1 inh 29.2*, HTRA1 inh -1.8, SIAE primary -0.6, TCR CD3 inh -1.6, ABHD4 inh -1.8 and PRMT1 confirm -2.5.
Screening CC(/C=N/n1c(-c2ccc(Cl)cc2)n[nH]c1=S)=C\c1ccco1 returned PRMT1 inh 27.5*, HTRA1 inh -12.2, SIAE primary -4.5, TCR CD3 inh -8.2, ABHD4 inh 0.0 and PRMT1 confirm 14.6.
CC(=O)Nc1ccc(S(=O)(=O)Nc2nc3ccccc3nc2Nc2ccc3ccccc3c2)cc1 was read as PRMT1 inh -0.4, HTRA1 inh 1.9, SIAE primary -0.9, TCR CD3 inh -4.6 and ABHD4 inh 18.1.
`CCN1CCN(C(=S)c2ccc(OCC(=O)NCc3ccccc3)cc2)CC1` gave PRMT1 inh 27.0*, HTRA1 inh 3.1, SIAE primary 4.3, TCR CD3 inh 7.1, ABHD4 inh 1.4 and PRMT1 confirm 37.7*.
`O=C(Nc1ccc(Oc2ccccc2)cc1)c1cnc2n(c1=O)CCS2` gave PRMT1 inh -2.3, HTRA1 inh -1.6, SIAE primary 0.5, TCR CD3 inh 4.3 and ABHD4 inh -1.6.
`CC[n+]1c(/C=C2/C=C(C)CC(C)(C)C2)sc2ccc(OC)cc21` gave PRMT1 inh 35.7*, HTRA1 inh 7.6, SIAE primary -6.4, TCR CD3 inh -0.1, ABHD4 inh -2.8 and PRMT1 confirm 0.7.
`Cc1cc(C)c(Nc2n[nH]c(=S)s2)cc1C` gave PRMT1 inh 46.8*, HTRA1 inh 5.6, SIAE primary 9.2, TCR CD3 inh 0.3, ABHD4 inh 7.9 and PRMT1 confirm 22.5*.
Screening CCc1ccc(C=NN2CCN(Cc3ccc(C)cc3C)CC2)cc1 returned PRMT1 inh -5.6, SIAE primary 2.8 and ABHD4 inh -2.7.
CC(C(=O)NC1CCCCC1)N1CCN(C)CC1 (stereo not given) was read as PRMT1 inh 6.3, HTRA1 inh 10.4, SIAE primary -2.7, TCR CD3 inh -3.9 and ABHD4 inh 19.1.
For CCOC(=O)C1=C(C)N=c2s/c(=C/c3cccc([N+](=O)[O-])c3O)c(=O)n2C1c1cc(OC)c(OC)c(OC)c1 (stereo not given) the results were PRMT1 inh 44.5*, HTRA1 inh 0.2, SIAE primary 2.8, TCR CD3 inh -3.2, ABHD4 inh 20.5 and PRMT1 confirm 40.4*.
Screening CCCCN1CC(=O)N2[C@H](c3ccc(Cl)cc3)[C@@H]3C(=O)N(CC)C(=O)[C@@H]3[C@]2(C)C1=O returned PRMT1 inh -0.2, HTRA1 inh -4.8, SIAE primary 3.5, TCR CD3 inh 0.6 and ABHD4 inh 7.4.
N#Cc1c(N)[nH]c(=S)c(C#N)c1-c1ccccc1 was read as PRMT1 inh 38.5*, HTRA1 inh -0.4, SIAE primary -11.1, TCR CD3 inh -5.4, ABHD4 inh -2.3 and PRMT1 confirm 14.4.
`COc1ccc2nc(NC(=O)CN3C(=O)NC4(CCCCC4)C3=O)sc2c1` gave PRMT1 inh -3.7, HTRA1 inh -5.5, SIAE primary 2.6, TCR CD3 inh 5.4 and ABHD4 inh -3.8.
CCOC(=O)C1=C(C)N=c2s/c(=C/c3cccc([N+](=O)[O-])c3O)c(=O)n2C1c1ccccc1 (stereo not given) was read as PRMT1 inh 48.5*, HTRA1 inh 11.5, SIAE primary -2.3, TCR CD3 inh 3.8, ABHD4 inh 6.5 and PRMT1 confirm 40.6*.
Screening CCOc1ccc(NC(=O)c2sc3nc(N4CCOCC4)c4c(c3c2N)CC(C)(C)OC4)cc1 returned PRMT1 inh 3.1, HTRA1 inh -0.6, SIAE primary -5.9, TCR CD3 inh 5.1 and ABHD4 inh 4.8.
Screening COc1ccccc1NC(=S)N1CCN(c2ccccc2F)CC1 returned PRMT1 inh -3.0, HTRA1 inh 10.2, SIAE primary -3.4, TCR CD3 inh -2.2 and ABHD4 inh 3.9.
`CC(C)N(CCC(=O)c1ccc2ccccc2c1)Cc1ccccc1` gave PRMT1 inh 54.3*, HTRA1 inh -7.9, SIAE primary -12.6, TCR CD3 inh 3.6, ABHD4 inh -7.3 and PRMT1 confirm 71.4*.
For Cc1ccc(C(=O)Nc2ccc(C(=O)N/N=C/c3c[nH]c4ccccc34)cc2)cc1 the results were PRMT1 inh -2.7, HTRA1 inh -11.0, SIAE primary -20.8, TCR CD3 inh -4.8 and ABHD4 inh -0.2.
`O=c1c2ccccc2[nH]c(=S)n1CCCN1CCOCC1` gave PRMT1 inh 0.6, HTRA1 inh -5.0, SIAE primary -1.3, TCR CD3 inh -3.8 and ABHD4 inh -10.3.
O=C(CC(Nc1ccccc1Cl)C(=O)O)c1ccccc1 (stereo not given) was read as PRMT1 inh 30.8*, HTRA1 inh 6.7, SIAE primary 7.3, TCR CD3 inh 9.3, ABHD4 inh 2.6 and PRMT1 confirm 6.3.
`Cc1ccnc(NC(=O)C2CCCN(S(=O)(=O)c3ccc4[nH]c(=O)ccc4c3)C2)c1` (stereo not given) gave PRMT1 inh 3.2, HTRA1 inh -0.1, SIAE primary -0.9, TCR CD3 inh 4.6 and ABHD4 inh 3.6.
CCOC(=O)C[n+]1c(C)ccc2c1CCC2 was read as PRMT1 inh 0.9, HTRA1 inh 1.5, SIAE primary -4.1, TCR CD3 inh -7.5 and ABHD4 inh 4.7.
Screening CC(=O)Nc1ccc(S(=O)(=O)NCCC(=O)OC(C)C(=O)NC2(C#N)CCCCC2)cc1 (stereo not given) returned PRMT1 inh -0.1, HTRA1 inh 0.0, SIAE primary -2.6, TCR CD3 inh -0.1 and ABHD4 inh 1.4.
